In ChEMBL document CHEMBL5712077, “Secreted heat shock protein 90 promotes prostate cancer stem cell heterogeneity” (Oncotarget, 2017):
Active and inactive are the calls of the source. No cut-off for these calls is given here.

Key:
Settings in all cases: time 3.0 day
[1] = target: Histone-lysine N-methyltransferase EZH2 (Homo sapiens) (UniProt Q15910); assay: Inhibition of EZH2 in human ARCaPE cells expressing Hsp90 assessed as reduction in side population at 500 nM after 3 days by Hoechst staining based flow cytometry; format: cell-based
In short: (§1)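 Side population by flow cytometry after 3 days of inhibitor treatment. Cells at 1 x 10^6/mL in culture medium were stained with Hoechst 33342 at 5 ug/mL for 2 h at 37C, protected from light. Propidium iodide excluded dead cells. UV laser; Hoechst red 620 nm against blue 448 nm. Gate set on 50 uM verapamil controls. At least three repeats, Student's t-test.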

[2] = target: Histone-lysine N-methyltransferase EZH2 (Homo sapiens) (UniProt Q15910); assay: Inhibition of EZH2 in human DU-145 cells expressing Hsp90 assessed as reduction in side population at 500 nM after 3 days by Hoechst staining based flow cytometry; format: cell-based; in short: as §1
[3] = target: Histone-lysine N-methyltransferase EZH2 (Homo sapiens) (UniProt Q15910); assay: Inhibition of EZH2 in human ARCaPE cells expressing Hsp90 assessed as decrease in spheroid growth at 500 nM for 3 days and cells were treated pre-spheroid suspension by microscopic analysis; format: cell-based
In short: (§2)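 Spheroid passaging with inhibitor exposure. Pre-treatment: inhibitor given for 3 days before suspension. Post-treatment: inhibitor given at initial suspension. Continuous: 3-day pre-treatment, then kept on inhibitor in spheroid culture. Cells seeded at 2000 per well in low-attachment plates in DMEM/F12 with N2 and B27. Spheres of at least 5 cells counted at day 10-14 for each passage. Compared with untreated cells by Student's t-test.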

[4] = target: Histone-lysine N-methyltransferase EZH2 (Homo sapiens) (UniProt Q15910); assay: Inhibition of EZH2 in human ARCaPE cells expressing Hsp90 assessed as decrease in spheroid growth at 500 nM for 3 days and cells were treated under continuous condition by microscopic analysis; format: cell-based; in short: as §2
[5] = target: Histone-lysine N-methyltransferase EZH2 (Homo sapiens) (UniProt Q15910); assay: Inhibition of EZH2 in human ARCaPE cells expressing Hsp90 assessed as decrease in spheroid growth at 500 nM for 3 days and cells were treated post-spheroid suspension by microscopic analysis; format: cell-based; in short: as §2
[6] = target: Histone-lysine N-methyltransferase EZH2 (Homo sapiens) (UniProt Q15910); assay: Inhibition of EZH2 in human DU-145 cells expressing Hsp90 assessed as decrease in spheroid growth at 500 nM for 3 days and cells were treated pre-spheroid suspension by microscopic analysis; format: cell-based; in short: as §2
[7] = target: Histone-lysine N-methyltransferase EZH2 (Homo sapiens) (UniProt Q15910); assay: Inhibition of EZH2 in human DU-145 cells expressing Hsp90 assessed as decrease in spheroid growth at 500 nM for 3 days and cells were treated under continuous condition by microscopic analysis; format: cell-based; in short: as §2
[8] = target: Histone-lysine N-methyltransferase EZH2 (Homo sapiens) (UniProt Q15910); assay: Inhibition of EZH2 in human DU-145 cells expressing Hsp90 assessed as decrease in spheroid growth at 500 nM for 3 days and cells were treated post-spheroid suspension by microscopic analysis; format: cell-based; in short: as §2
[9] = test system: ARCaPE; assay: Inhibition of extracellular Hsp90 in human ARCaPE cells expressing Hsp90 assessed as increase in spheroid growth at 1 uM for 3 days and cells were treated post spheroid suspension by microscopic analysis; format: cell-based; in short: as §2
[10] = test system: ARCaPE; assay: Inhibition of extracellular Hsp90 in human ARCaPE cells expressing Hsp90 assessed as decrease in spheroid growth at 1 uM for 3 days and cells were treated under continuous condition by microscopic analysis; format: cell-based; in short: as §2
[11] = test system: ARCaPE; assay: Inhibition of extracellular Hsp90 in human ARCaPE cells expressing Hsp90 assessed as decrease in spheroid growth at 1 uM for 3 days and cells were treated pre-spheroid suspension by microscopic analysis; format: cell-based; in short: as §2
[12] = test system: DU-145; assay: Inhibition of extracellular Hsp90 in human DU-145 cells expressing Hsp90 assessed as reduction in side population ast 1 uM after 3 days by Hoechst staining based flow cytometry; format: cell-based; in short: as §1
[13] = test system: DU-145; assay: Inhibition of extracellular Hsp90 in human DU145 cells expressing Hsp90 assessed as decrease in spheroid growth at 1 uM for 3 days and cells were treated pre-spheroid suspension by microscopic analysis; format: cell-based; in short: as §2
[14] = test system: DU-145; assay: Inhibition of extracellular Hsp90 in human DU145 cells expressing Hsp90 assessed as decrease in spheroid growth at 1 uM for 3 days and cells were treated under continuous condition by microscopic analysis; format: cell-based; in short: as §2
[15] = test system: M12; assay: Inhibition of extracellular Hsp90 in human M12 cells expressing Hsp90 assessed as reduction in side population ast 1 uM after 3 days by Hoechst staining based flow cytometry

Chain of Histone-lysine N-methyltransferase EZH2 (Homo sapiens) (Q15910 whole entry, looked up): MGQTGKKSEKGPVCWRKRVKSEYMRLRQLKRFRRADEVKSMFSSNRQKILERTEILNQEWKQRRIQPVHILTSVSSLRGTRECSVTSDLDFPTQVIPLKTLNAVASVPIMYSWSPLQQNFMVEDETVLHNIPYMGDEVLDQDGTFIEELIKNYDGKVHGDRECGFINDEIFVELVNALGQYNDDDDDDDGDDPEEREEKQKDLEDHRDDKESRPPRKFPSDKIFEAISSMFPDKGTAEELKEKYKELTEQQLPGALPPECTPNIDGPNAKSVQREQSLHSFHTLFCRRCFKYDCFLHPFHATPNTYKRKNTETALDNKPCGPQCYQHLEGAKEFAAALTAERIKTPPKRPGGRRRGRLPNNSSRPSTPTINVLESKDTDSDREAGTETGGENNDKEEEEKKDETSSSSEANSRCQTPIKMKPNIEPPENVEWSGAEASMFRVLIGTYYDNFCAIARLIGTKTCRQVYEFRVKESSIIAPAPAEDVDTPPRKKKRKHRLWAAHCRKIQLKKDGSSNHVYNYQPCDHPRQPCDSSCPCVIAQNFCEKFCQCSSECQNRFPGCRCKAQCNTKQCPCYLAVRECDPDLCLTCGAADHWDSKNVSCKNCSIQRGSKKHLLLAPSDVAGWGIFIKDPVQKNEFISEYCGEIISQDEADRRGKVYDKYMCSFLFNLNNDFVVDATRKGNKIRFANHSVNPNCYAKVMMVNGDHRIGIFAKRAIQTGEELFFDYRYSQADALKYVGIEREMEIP

inhibition [1]	inhibition [2]	inhibition [3]	inhibition [4]	inhibition [5]	inhibition [6]	inhibition [7]	inhibition [8]	Structure (SMILES)	inhibition [9]	inhibition [10]	inhibition [11]	inhibition [12]	inhibition [13]	inhibition [14]	inhibition [15]
Active	Active	Active	Active	Active	Active	Active	Active	CCCc1cc(C)[nH]c(=O)c1CNC(=O)c1cc(-c2ccnc(N3CCN(C)CC3)c2)cc2c1cnn2C(C)C							
								COC1=C2C[C@@H](C)C[C@H](OC)[C@H](O)[C@@H](C)/C=C(\C)[C@H](OC(N)=O)[C@@H](OC)/C=C\C=C(/C)C(=O)NC(=CC1=O)C2=O	inactive	Active	Active	Active	Active	Active	Active
